Activity calls are given as the source filed them. The calls are words filed in the database; no cut-off is given here.
Key:
[1] = biological target: T1, Type-1 angiotensin II receptor A (Rattus norvegicus, UniProt P25095); assay: Displacement of [125]Ang2 from AT1 receptor in rat liver membrane; type: cell membranes
T1 sequence (P25095 whole entry): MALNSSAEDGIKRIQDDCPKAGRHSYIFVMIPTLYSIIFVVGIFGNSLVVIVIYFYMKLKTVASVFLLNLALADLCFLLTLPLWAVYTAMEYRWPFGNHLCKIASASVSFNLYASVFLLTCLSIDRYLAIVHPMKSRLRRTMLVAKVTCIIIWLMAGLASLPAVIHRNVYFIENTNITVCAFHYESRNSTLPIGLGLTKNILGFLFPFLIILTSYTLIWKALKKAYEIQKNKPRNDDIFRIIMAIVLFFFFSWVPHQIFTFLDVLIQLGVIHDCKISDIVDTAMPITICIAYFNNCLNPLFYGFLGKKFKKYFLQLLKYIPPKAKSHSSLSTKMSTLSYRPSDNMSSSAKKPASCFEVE
Method in brief: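 Rat liver membranes (5 mg original tissue per tube) incubated with [125I]Ang II (80,000–85,000 cpm, 0.03 nM) and varying test concentrations in 50 mM Tris–HCl pH 7.4, 100 mM NaCl, 10 mM MgCl2, 1 mM EDTA, 0.025% bacitracin, 0.2% BSA; 25 °C, 2 h. GF/B filtration, gamma counting; one-site fit; triplicate.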

AT2 receptor = AT2 receptor (Sus scrofa, UniProt A0A4X1W622); assay: Displacement of [125]Ang2 from AT2 receptor in pig uterus membrane; type: cell membranes
NG108-15 = assay: Effect on cellular morphology of mouse rat hybrid NG108-15 cells assessed as induction of neurite outgrowth; type: functional, cell-based
Method in brief: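 NG108-15 cells (passage 18–28) grown in DMEM/10% FBS/HAT/gentamycin, 37 °C, 7% CO2. Plated at 3.6 × 10^4 cells per 35 mm dish, dosed daily for 3 days starting 24 h after plating, ± AT2 antagonist PD 123,319 added 30 min before. Phase-contrast micrographs on day 4. Cells with a neurite longer than one cell body counted as % of total (≥290 cells). Three independent experiments, duplicates, mean ± SEM.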

SMILES	Ki [1]	Ki (AT2 receptor)	Activity (NG108-15)
CCCCOC(=O)NS(=O)(=O)c1cc(CC(C)C)ccc1-c1ccc(C(=O)N(CC)CC)cc1	> 10000 nM	122 nM	
CCCCOC(=O)NS(=O)(=O)c1sc(CC(C)C)cc1-c1ccc(C(=O)NC(C)C)cc1	> 10000 nM	2.6 nM	
CCCCOC(=O)NS(=O)(=O)c1ccc(-c2ccccc2)cc1-c1ccc(C(=O)N(CC)CC)cc1	> 10000 nM	52 nM	Active
CCCCOC(=O)NS(=O)(=O)c1ccccc1-c1ccc(C(=O)N(CC)CC)cc1	> 10000 nM	402 nM	
CCCCOC(=O)NS(=O)(=O)c1sc(CC(C)C)cc1-c1ccc(C(=O)N2CCOCC2)cc1	> 10000 nM	348 nM	
CCCCOC(=O)NS(=O)(=O)c1sc(CC(C)C)cc1-c1ccc(C(=O)N(C)Cc2ccccc2)cc1	> 10000 nM	31.5 nM	
CCCCOC(=O)NS(=O)(=O)c1sc(CC(C)C)cc1-c1ccc(C(=O)NC2CC2)cc1	> 10000 nM	10.5 nM	
CCCCOC(=O)NS(=O)(=O)c1sc(CC(C)C)cc1-c1ccc(C(=O)NC2CCCCC2)cc1	> 10000 nM	6.4 nM	
CCCCOC(=O)NS(=O)(=O)c1ccc(CC(C)C)cc1-c1ccc(Cn2ccnc2)cc1	> 10000 nM		
CCCCOC(=O)NS(=O)(=O)c1ccc(Cc2ccccc2)cc1-c1ccc(C(=O)N(CC)CC)cc1	> 10000 nM	162 nM	
CCCCOC(=O)NS(=O)(=O)c1sc(CC(C)C)cc1-c1ccc(C(=O)Nc2nccs2)cc1	> 10000 nM	10.9 nM	
CCCCOC(=O)NS(=O)(=O)c1sc(CC(C)C)cc1-c1ccc(C(=O)N2CCCC2)cc1	> 10000 nM	6.4 nM	
CCCCOC(=O)NS(=O)(=O)c1ccc(CC(C)C)cc1-c1ccc(C(=O)N(CC)CC)cc1	> 10000 nM	144 nM	
CCCCOC(=O)NS(=O)(=O)c1cc(Cc2ccccc2)ccc1-c1ccc(C(=O)N(CC)CC)cc1	> 10000 nM	300 nM	
CCCCOC(=O)NS(=O)(=O)c1sc(CC(C)C)cc1-c1ccc(C(=O)N2CCCCC2)cc1	> 10000 nM	3.2 nM	
CCCCOC(=O)NS(=O)(=O)c1sc(CC(C)C)cc1-c1ccc(C(=O)NCc2ccccc2)cc1	> 10000 nM	1 nM	Active
CCCCOC(=O)NS(=O)(=O)c1ccc(Oc2ccccc2)cc1-c1ccc(C(=O)N(CC)CC)cc1	> 10000 nM	91.7 nM	

Now from value to compound, other results behind:

Ki [1]	Ki (AT2 receptor)	SMILES	Activity (NG108-15)
> 10000 nM		CCCCOC(=O)NS(=O)(=O)c1sc(CC(C)C)cc1-c1ccc(Cn2ccnc2)cc1 [BULOXIBUTID]	
2.1 nM	0.7 nM	CCCCOC(=O)NS(=O)(=O)c1ccc(CC(C)C)cc1-c1ccc(Cn2c(CC)nc3c(C)cc(C)nc32)cc1	
> 10000 nM	36.9 nM	CCCCOC(=O)NS(=O)(=O)c1sc(CC(C)C)cc1-c1ccc(C(=O)N(C)C)cc1	
> 10000 nM	106 nM	CCCCOC(=O)NS(=O)(=O)c1sc(CC(C)C)cc1-c1ccc(C(N)=O)cc1	
> 10000 nM	8.8 nM	CCCCOC(=O)NS(=O)(=O)c1sc(CC(C)C)cc1-c1ccc(CN(C)C(C)=O)cc1	
> 10000 nM	7 nM	CCCCOC(=O)NS(=O)(=O)c1sc(CC(C)C)cc1-c1ccc(CC(=O)N(C)C)cc1	
1.1 nM	2 nM	CCCCOC(=O)NS(=O)(=O)c1sc(CC(C)C)cc1-c1ccc(Cn2c(CC)nc3c(C)cc(C)nc32)cc1	
> 10000 nM	3 nM	CCCCOC(=O)NS(=O)(=O)c1sc(CC(C)C)cc1-c1ccc(C(=O)N(CC)CC)cc1	Active
